Test results reported in ChEMBL document CHEMBL3244125, “In vivo inhibitors of Escherichia coli phenylalanyl-tRNA synthetase” (J Med Chem, 1979).
Active and inactive are the calls of the source. The rule behind the calls is not given here.

How the values were obtained:
[1] = Inhibition of rel+ Escherichia coli B Phe-tRNA synthetase using L-[3H]-phenylalanine as substrate by scintillation counting analysis
[2] = Inhibition of Phe-tRNA synthetase in rel+ Escherichia coli B assessed as growth inhibition
In short: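 E. coli B/r in exponential growth (A600 ≈ 0.3) in basal salts medium (0.2% glucose, phosphate, MgSO4, (NH4)2SO4) was diluted into medium with a range of inhibitor levels. It was incubated at 37 °C for about three generations, until controls reached A600 0.4–0.45. Growth was read at 600 nm as % of control turbidity, and IC50 was taken from % inhibition versus concentration plots.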

Escherichia coli B [3] = assay: Ratio of IC50 for inhibition of Phe-tRNA synthetase in rel+ Escherichia coli B assessed as growth inhibition to Ki for inhibition of rel+ Escherichia coli B Phe-tRNA synthetase using L-[3H]-phenylalanine as substrate
Escherichia coli B [4] = assay: Inhibition of Phe-tRNA synthetase in rel+ Escherichia coli B assessed as growth inhibition at IC50 in presence of 2.5 mM L-Phe
In short: (§1)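 Reversal assay in E. coli B/r. Exponential culture (A600 ≈ 0.3) in basal salts glucose minimal medium was diluted into medium holding the specified amino acid plus inhibitor, at 37 °C. Controls had no inhibitor. Growth was read turbidimetrically at 600 nm after about three generations, as % inhibition relative to control.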

[5] = target: Isoleucine--tRNA ligase (Escherichia coli K-12) (UniProt P00956); assay: Inhibition of Ile-tRNA synthetase in rel+ Escherichia coli B assessed as tRNA-Ile level at 9.2 uM at 37 degC after 30 mins in absence of casamino acid supplement in tris-glucose minimal media (reference value: 40%)
Escherichia coli B [6] = assay: Inhibition of Phe-tRNA synthetase in rel+ Escherichia coli B assessed as tRNA-Phe level at 230 uM at 37 degC after 30 mins in presence of casamino acid supplement in tris-glucose minimal media (reference value: 90%)
Escherichia coli B [7] = assay: Inhibition of Val-tRNA synthetase in rel+ Escherichia coli B assessed as tRNA-val level at 230 uM at 37 degC after 30 mins in presence of casamino acid supplement in tris-glucose minimal media (reference value: 100%)
[8] = target: Isoleucine--tRNA ligase (Escherichia coli K-12) (UniProt P00956); assay: Inhibition of Ile-tRNA synthetase in rel+ Escherichia coli B assessed as tRNA-Ile level at 230 uM at 37 degC after 30 mins in presence of casamino acid supplement in tris-glucose minimal media (reference value: 50%)
Escherichia coli [9] = assay: Inhibition of Phe-tRNA synthetase in Escherichia coli NP29 assessed as formation of [32P]ppGpp at 230 uM at 30 degC measured every 1 min by scintillation counting analysis
In short: (§2)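 Exponential cultures in Tris-glucose minimal medium were labeled with carrier-free [32P]phosphate at least 30 min before inhibitor. Four to five 25 µL aliquots were taken at about 1-min intervals into ice-cold 2 M formic acid and held 30 min at 0 °C. Extracts were run on PEI-cellulose TLC in 1.5 M KH2PO4 pH 3.4. ppGpp spots were located by autoradiography and counted. Initial rate was taken as the linear increase over time.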

Escherichia coli B [10] = assay: Inhibition of Phe-tRNA synthetase in rel+ Escherichia coli B assessed as formation of [32P]ppGpp at 4.6 uM at 37 degC measured every 1 min by scintillation counting analysis in absence of casamino acid supplement in tris-glucose minimal media; in short: as §2
Escherichia coli B [11] = assay: Inhibition of Phe-tRNA synthetase in rel+ Escherichia coli B assessed as formation of [32P]ppGpp at 9.2 uM at 37 degC measured every 1 min by scintillation counting analysis in absence of casamino acid supplement in tris-glucose minimal media; in short: as §2
Escherichia coli B [12] = assay: Inhibition of Phe-tRNA synthetase in rel+ Escherichia coli B assessed as formation of [32P]ppGpp at 23 uM at 37 degC measured every 1 min by scintillation counting analysis in absence of casamino acid supplement in tris-glucose minimal media; in short: as §2
Escherichia coli B [13] = assay: Inhibition of Phe-tRNA synthetase in rel+ Escherichia coli B assessed as formation of [32P]ppGpp at 230 uM at 37 degC measured every 1 min by scintillation counting analysis in absence of casamino acid supplement in tris-glucose minimal media; in short: as §2
Escherichia coli B [14] = assay: Inhibition of Phe-tRNA synthetase in rel+ Escherichia coli B assessed as formation of [32P]ppGpp at 230 uM at 37 degC measured every 1 min by scintillation counting analysis in presence of casamino acid supplement in tris-glucose minimal media; in short: as §2
Escherichia coli B [15] = assay: Inhibition of Phe-tRNA synthetase in rel+ Escherichia coli B assessed as formation of [32P]ppGpp at 92 uM measured every 1 min by scintillation counting analysis; in short: as §2
Escherichia coli B [16] = assay: Inhibition of Phe-tRNA synthetase in rel+ Escherichia coli B assessed as growth inhibition at 92 uM
In short: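 E. coli B/r in log phase at 37 °C, with inhibitor added at a set time. Cell density was followed turbidimetrically at 600 nm alongside ppGpp and RNA synthesis measurements.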

Escherichia coli B [17] = assay: Inhibition of Phe-tRNA synthetase in rel+ Escherichia coli B assessed as [3H]-RNA synthesis at 92 uM after 5 mins by scintillation counting analysis in presence of [5-3H]-Uracil
In short: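 E. coli B/r in exponential growth was labeled with [5-3H]uracil (75 Ci/mol). At intervals, 25 µL culture was put into 1 mL ice-cold trichloroacetic acid for 5 min at 0 °C. Samples were filtered on glass-fibre filters, washed with cold TCA then 95% ethanol, and counted by scintillation.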

[18] = Inhibition of Phe-tRNA synthetase in rel+ Escherichia coli B assessed as reduction of tRNA-Phe level after 30 mins
Escherichia coli B [19] = assay: Inhibition of Phe-tRNA synthetase in rel+ Escherichia coli B assessed as half maximal rate of [32P]ppGpp formation at 70 uM measured every 1 min by scintillation counting analysis; in short: as §2
Escherichia coli B [20] = assay: Inhibition of Phe-tRNA synthetase in rel+ Escherichia coli B assessed as growth inhibition at IC50 in presence of Ser; in short: as §1
Escherichia coli B [21] = assay: Inhibition of Phe-tRNA synthetase in rel+ Escherichia coli B assessed as growth inhibition at IC50 in presence of Tyr; in short: as §1
Escherichia coli B [22] = assay: Inhibition of Phe-tRNA synthetase in rel+ Escherichia coli B assessed as growth inhibition at IC50 in presence of Ile; in short: as §1
Escherichia coli B [23] = assay: Inhibition of Phe-tRNA synthetase in rel+ Escherichia coli B assessed as growth inhibition at IC50 in presence of Pro; in short: as §1
Escherichia coli B [24] = assay: Inhibition of Phe-tRNA synthetase in rel+ Escherichia coli B assessed as growth inhibition at IC50 in presence of Val; in short: as §1
Escherichia coli [25] = assay: Inhibition of Phe-tRNA synthetase in Escherichia coli NP29 assessed as tRNA-Phe level at 230 uM at 30 degC after 30 mins (reference value: 70%)
In short: (§3)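 Temperature-sensitive Val-tRNA synthetase strain NP29, grown at 30 °C in Tris-glucose minimal medium with 0.2% casamino acids. Inhibitor was added during log growth and the control was kept at 30 °C. After 30 min, cells were quenched with ice and NaN3 and disrupted. Aminoacyl-tRNA was measured by periodate oxidation (1 mM) or Tris-HCl pH 8.0 stripping, with purified synthetases.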

Escherichia coli [26] = assay: Inhibition of Val-tRNA synthetase in Escherichia coli NP29 assessed as tRNA-val level at 230 uM at 30 degC after 30 mins (reference value: 30%); in short: as §3
[27] = target: Isoleucine--tRNA ligase (Escherichia coli K-12) (UniProt P00956); assay: Inhibition of Ile-tRNA synthetase in Escherichia coli NP29 assessed as tRNA-Ile level at 230 uM at 30 degC after 30 mins (reference value: 40%); in short: as §3
Escherichia coli B [28] = assay: Inhibition of rel+ Phe-tRNA synthetase in Escherichia coli B assessed as tRNA-Phe level at 4.6 uM at 37 degC after 30 mins in absence of casamino acid supplement in tris-glucose minimal media (reference value: 60%)
[29] = target: Isoleucine--tRNA ligase (Escherichia coli K-12) (UniProt P00956); assay: Inhibition of Ile-tRNA synthetase in rel+ Escherichia coli B assessed as tRNA-Ile level at 4.6 uM at 37 degC after 30 mins in absence of casamino acid supplement in tris-glucose minimal media (reference value: 40%)
Escherichia coli B [30] = assay: Inhibition of Phe-tRNA synthetase in rel+ Escherichia coli B assessed as tRNA-Phe level at 23 uM at 37 degC after 30 mins in absence of casamino acid supplement in tris-glucose minimal media (reference value: 60%)
[31] = target: Isoleucine--tRNA ligase (Escherichia coli K-12) (UniProt P00956); assay: Inhibition of Ile-tRNA synthetase in rel+ Escherichia coli B assessed as tRNA-Ile level at 23 uM at 37 degC after 30 mins in absence of casamino acid supplement in tris-glucose minimal media (reference value: 40%)
Escherichia coli B [32] = assay: Inhibition of Phe-tRNA synthetase in rel+ Escherichia coli B assessed as tRNA-Phe level at 230 uM at 37 degC after 30 mins in absence of casamino acid supplement in tris-glucose minimal media (reference value: 60%)
Escherichia coli B [33] = assay: Inhibition of Val-tRNA synthetase in rel+ Escherichia coli B assessed as tRNA-val level at 230 uM at 37 degC after 30 mins in absence of casamino acid supplement in tris-glucose minimal media
[34] = target: Isoleucine--tRNA ligase (Escherichia coli K-12) (UniProt P00956); assay: Inhibition of Ile-tRNA synthetase in rel+ Escherichia coli B assessed as tRNA-Ile level at 230 uM at 37 degC after 30 mins in absence of casamino acid supplement in tris-glucose minimal media (reference value: 40%)
Escherichia coli B [35] = assay: Inhibition of Phe-tRNA synthetase in rel+ Escherichia coli B assessed as tRNA-Phe level at 9.2 uM at 37 degC after 30 mins in absence of casamino acid supplement in tris-glucose minimal media (reference value: 60%)

Isoleucine--tRNA ligase (Escherichia coli K-12), sequence (P00956 whole entry): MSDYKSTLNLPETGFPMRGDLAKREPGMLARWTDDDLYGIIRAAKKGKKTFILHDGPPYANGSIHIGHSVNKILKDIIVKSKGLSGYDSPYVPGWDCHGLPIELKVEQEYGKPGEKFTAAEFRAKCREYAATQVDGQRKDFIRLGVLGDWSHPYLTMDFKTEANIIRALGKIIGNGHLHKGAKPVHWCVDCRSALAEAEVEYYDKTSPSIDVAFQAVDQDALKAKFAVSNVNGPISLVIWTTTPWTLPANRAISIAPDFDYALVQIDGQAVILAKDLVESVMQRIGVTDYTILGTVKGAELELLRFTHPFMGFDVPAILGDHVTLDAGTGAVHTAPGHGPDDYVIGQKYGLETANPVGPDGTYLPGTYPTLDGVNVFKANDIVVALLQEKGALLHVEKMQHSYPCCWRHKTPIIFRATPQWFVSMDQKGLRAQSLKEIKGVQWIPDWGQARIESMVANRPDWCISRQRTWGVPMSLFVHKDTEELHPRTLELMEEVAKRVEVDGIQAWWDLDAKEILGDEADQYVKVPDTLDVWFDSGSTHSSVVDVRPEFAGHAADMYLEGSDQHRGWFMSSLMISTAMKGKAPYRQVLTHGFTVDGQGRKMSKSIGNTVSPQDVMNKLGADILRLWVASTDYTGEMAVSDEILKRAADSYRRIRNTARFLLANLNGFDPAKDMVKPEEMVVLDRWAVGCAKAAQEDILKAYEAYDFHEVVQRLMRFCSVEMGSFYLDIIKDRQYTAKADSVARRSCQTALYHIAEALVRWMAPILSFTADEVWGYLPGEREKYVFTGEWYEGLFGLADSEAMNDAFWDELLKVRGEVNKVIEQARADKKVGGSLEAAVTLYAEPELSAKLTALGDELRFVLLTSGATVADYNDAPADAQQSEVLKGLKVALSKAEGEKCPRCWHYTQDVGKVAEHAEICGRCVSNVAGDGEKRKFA

SMILES: C[C@@H](Cc1ccccc1)NCc1ccccc1
- Ki [1]: 5.6 µM
- IC50 [2]: 590 µM
- Ratio (Escherichia coli B [3]): 105
- inhibition (Escherichia coli B [4]): inactive

SMILES: c1ccc(CCNCc2ccccc2)cc1
- Ki [1]: 0.67 µM
- IC50 [2]: 77 µM
- Ratio (Escherichia coli B [3]): 115
- inhibition (Escherichia coli B [4]): inactive

SMILES: NCCc1ccccc1 [PHENETHYLAMINE]
- Ki [1]: 93 µM
- IC50 [2]: 10900 µM
- Ratio (Escherichia coli B [3]): 117

SMILES: C[C@H](Cc1ccccc1)NCc1ccccc1 [N-BENZYLAMPHETAMINE]
- inhibition [5]: 40%
- inhibition (Escherichia coli B [6]): 15%
- inhibition (Escherichia coli B [7]): 100%
- inhibition [8]: 55%
- inhibition (Escherichia coli [9]): Active
- inhibition (Escherichia coli B [10]): Active
- inhibition (Escherichia coli B [11]): Active
- inhibition (Escherichia coli B [12]): Active
- inhibition (Escherichia coli B [13]): Active
- inhibition (Escherichia coli B [14]): Active
- inhibition (Escherichia coli B [15]): Active
- inhibition (Escherichia coli B [16]): Active
- inhibition (Escherichia coli B [17]): Active
- IC50 [18]: 13 µM
- inhibition (Escherichia coli B [19]): Active
- inhibition (Escherichia coli B [20]): Active
- inhibition (Escherichia coli B [21]): Active
- inhibition (Escherichia coli B [22]): Active
- inhibition (Escherichia coli B [23]): Active
- Ki [1]: 0.14 µM
- IC50 [2]: 15 µM
- Ratio (Escherichia coli B [3]): 107
- inhibition (Escherichia coli B [4]): inactive
- inhibition (Escherichia coli B [24]): Active
- inhibition (Escherichia coli [25]): 5%
- inhibition (Escherichia coli [26]): 95%
- inhibition [27]: 45%
- inhibition (Escherichia coli B [28]): 45%
- inhibition [29]: 40%
- inhibition (Escherichia coli B [30]): 20%
- inhibition [31]: 45%
- inhibition (Escherichia coli B [32]): 10%
- inhibition (Escherichia coli B [33]): 100%
- inhibition [34]: 45%
- inhibition (Escherichia coli B [35]): 35%

SMILES: OC[C@@H](Cc1ccccc1)NCc1ccccc1
- Ki [1]: 0.77 µM
- IC50 [2]: 82 µM
- Ratio (Escherichia coli B [3]): 106
- inhibition (Escherichia coli B [4]): inactive
